Experimental data reported in PubChem BioAssay.
The source made the active and inactive calls.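 The calls were made as follows, unless noted: active = viability at or under a set limit in both replicates, limit being median viability minus 3 SD (cut at about 48% in these data, passing the limit was not always enough); inconclusive = at or under the limit in just one replicate; inactive = at or above the limit in both replicates.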

Columns and labels:
[1] = Her2 expression decrease, cell viability multiplex – SKBR3 breast tumor cells, AlphaScreen, ATP viability, primary screen (AID 461;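 active = Her2 level under about 52% in both replicate screens, with viability over 70% of control, limit read from the data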;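 as to Her2 level: lower value means less Her2 protein in the cells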;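 as to viability: percent of carrier control wells set as 100% viability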); conditions: SKBR3 Her2 protein level, 18-24 h, measured here: SKBR3 viability, ATP luminescence, at 10 µM
[2] = molecular target: Receptor tyrosine-protein kinase erbB-2 (Homo sapiens) (UniProt P04626); test: as above; conditions: 18-24 h, at 10 µM, stronger effect = lower value
Sequence of Receptor tyrosine-protein kinase erbB-2 (Homo sapiens) (P04626 whole entry, looked up): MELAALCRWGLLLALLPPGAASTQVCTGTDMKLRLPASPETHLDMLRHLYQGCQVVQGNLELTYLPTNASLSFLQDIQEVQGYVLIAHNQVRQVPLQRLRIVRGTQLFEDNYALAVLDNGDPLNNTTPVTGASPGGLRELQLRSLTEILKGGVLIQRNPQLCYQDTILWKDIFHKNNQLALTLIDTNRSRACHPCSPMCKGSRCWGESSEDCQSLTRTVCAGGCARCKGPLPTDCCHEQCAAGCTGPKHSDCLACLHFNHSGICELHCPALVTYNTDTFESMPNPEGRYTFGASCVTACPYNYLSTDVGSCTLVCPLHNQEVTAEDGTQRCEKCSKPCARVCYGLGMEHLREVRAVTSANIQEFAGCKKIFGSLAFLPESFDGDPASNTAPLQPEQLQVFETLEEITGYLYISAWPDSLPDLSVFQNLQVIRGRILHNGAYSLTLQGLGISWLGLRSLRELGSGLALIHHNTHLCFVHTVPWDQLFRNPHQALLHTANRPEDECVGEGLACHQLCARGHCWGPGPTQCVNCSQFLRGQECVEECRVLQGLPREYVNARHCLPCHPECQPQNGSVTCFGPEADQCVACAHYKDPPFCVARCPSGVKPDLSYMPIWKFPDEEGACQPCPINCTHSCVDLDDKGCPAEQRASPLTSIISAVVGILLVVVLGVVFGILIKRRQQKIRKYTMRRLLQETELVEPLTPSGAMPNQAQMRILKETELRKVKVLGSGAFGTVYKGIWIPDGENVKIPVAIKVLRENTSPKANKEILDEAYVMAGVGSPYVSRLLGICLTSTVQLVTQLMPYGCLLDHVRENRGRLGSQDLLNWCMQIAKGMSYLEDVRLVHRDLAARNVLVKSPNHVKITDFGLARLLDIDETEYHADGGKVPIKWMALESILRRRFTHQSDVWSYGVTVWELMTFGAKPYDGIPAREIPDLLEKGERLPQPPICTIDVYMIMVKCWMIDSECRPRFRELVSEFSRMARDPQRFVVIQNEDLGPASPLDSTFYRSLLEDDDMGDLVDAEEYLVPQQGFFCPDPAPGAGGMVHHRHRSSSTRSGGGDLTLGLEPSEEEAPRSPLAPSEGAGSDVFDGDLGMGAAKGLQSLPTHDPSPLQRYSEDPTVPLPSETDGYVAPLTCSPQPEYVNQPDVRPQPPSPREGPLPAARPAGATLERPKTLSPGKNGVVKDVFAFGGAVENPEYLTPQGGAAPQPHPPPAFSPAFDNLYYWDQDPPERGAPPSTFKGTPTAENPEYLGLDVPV

[3] = reduced viability of SK-BR-3 breast cancer cells – cell-based, 24 h, human, pilot screen (AID 572;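 active = viability at or below 10% of carrier control in both of two separate runs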;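 also: compound exposure lasted between 18 and 24 h rather than exactly 24 h; 100% = carrier-treated control wells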); conditions: SK-BR-3 viability, CellTiter-Glo luminescence, at 10 µM, stronger effect = lower value
[4] = HUVEC growth inhibition – cell-based, human, primary screen (AID 575;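 active = viability at or below 30% in both replicate assays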;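 also: 100% = median of untreated cell wells with 0.1% DMSO on each plate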); conditions: HUVEC proliferation, CellTiter-Glo luminescence, 72 h; at 10 µM; stronger effect = lower value
Method in brief: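 Test system: primary human umbilical vein endothelial cells; medium: endothelial basal medium with 2% FBS plus growth supplements; dosing: 10 µM compound only; times: 72 h treatment at 37 °C; signal: CTG luminescence; read-out: % viability relative to median vehicle-well signal on each plate; control set: vehicle and MePR control wells; plate: 384-well, collagen-coated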

[5] = H69AR cell proliferation blockers – human, duplicate replicates, primary screen (AID 580); conditions: H69AR lung tumor cells viability, ATP luminescence, 72 h; at 10 µM; stronger effect = lower value;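 also: 100% = mean luminescence of untreated wells and 0% = no signal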
[6] = MRP1 drug-resistance reversers in H69AR cells – cell-based, doxorubicin co-treatment, pilot screen (AID 601;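 active = viability loss from added drug above about 55%, and viability with drug at most 40%, in both replicates, limit read from the data, passing the limit was not always enough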); conditions: CellTiter-Glo, 72 h, at 10 µM; for differential viability (reversal): stronger effect = higher value
[7] = yeast transport mutant growth inhibition pilot in 384-well plates, post-Golgi transport modulator project (AID 636; in the data active = inhibition above about 31%); conditions: absorbance 615 nm, about 18 h, stronger effect = higher value
[8] = growth suppression of yeast trafficking mutant, preliminary HTS, modulators of trafficking downstream of Golgi apparatus project, 1536-format plate, OD 615 nm (AID 637; in the data active = inhibition above about 30%); conditions: yeast transport mutant growth, absorbance 615 nm, 18 h; stronger effect = higher value
[9] = H69AR cells + 2 uM doxorubicin, measured here: viability with 2 uM doxorubicin, stronger effect = lower value
[10] = H69AR cells, compound alone cytotoxicity

SMILES | viability [1] [%] | Her2 level [2] | viability [3] | viability [4] | viability [5] | differential viability (reversal) ([6]; H69AR cells + 2 uM doxorubicin) | viability [6, 9] [%] | viability [6, 10] [%] | inhibition [7] | inhibition [8]
Cc1cccc(N2C(=O)CC(Sc3nc(C)c4c(n3)CCCC4)C2=O)c1 (stereo not given) | 80.5 | 128% (inactive) | 80.5% (inactive) | 102% (inactive) | 90.3% (inactive) | -0.055% (inactive) | 90.3 | 90.3 | -0.27% (inactive) | 27.5% (inactive)
CC1=CC2=C(OC1N(C)C)c1cccc3cccc(c13)C2=O (stereo not given) | 106 | 65% (inactive) | 106% (inactive) | 83% (inactive) | 78.5% (inactive) | -0.375% (inactive) | 78.9 | 78.5 | 2.21% (inactive) | 6.17% (inactive)
O=C(NCc1cccs1)c1cc2c(s1)CCCC2 | 92.5 | 102% (inactive) | 92.5% (inactive) | 85.8% (inactive) | 97.6% (inactive) | 5.47% (inactive) | 92.2 | 97.6 | 0.65% (inactive) | 2.13% (inactive)
Cc1ccc(S(=O)(=O)Cc2ccc(C(=O)NCCCN3CCN(C)CC3)o2)cc1 | 104 | 99.5% (inactive) | 104% (inactive) | 96.9% (inactive) | 103% (inactive) | 11% (inactive) | 92.1 | 103 | -0.66% (inactive) | -5.64% (inactive)
COc1ccc(C2C3=C(CC(C)(C)CC3=O)Oc3ncn4nc(-c5cccnc5)nc4c32)cc1 (stereo not given) | 96 | 84.5% (inactive) | 96% (inactive) | 108% (inactive) | 105% (inactive) | 14.3% (inactive) | 90.9 | 105 | -9.05% (inactive) | 0% (inactive)
O=C(CSCc1cnn(-c2ccccc2)c1-n1cccc1)NCC1CCCO1 (stereo not given) | 97.5 | 85% (inactive) | 97.5% (inactive) | 94.1% (inactive) | 93.7% (inactive) | -10.7% (inactive) | 104 | 93.7 | -4.59% (inactive) | -2.7% (inactive)
Cc1cc(C(=O)COC(=O)C2COc3ccccc3O2)c(C)n1CC1CCCO1 (stereo not given) | 82 | 100% (inactive) | 82% (inactive) | 99.4% (inactive) | 94% (inactive) | 0.315% (inactive) | 93.6 | 94 | -0.38% (inactive) | -4.5% (inactive)
O=C(/C=N/O)Nc1cccnc1 | 110 | 90% (inactive) | 110% (inactive) | 91.3% (inactive) | 83.2% (inactive) | -6.35% (inactive) | 89.6 | 83.2 | -1.84% (inactive) | 3.71% (inactive)
CCOCCCNc1ncnc2c1[nH]c1ccccc12 | 99 | 96.5% (inactive) | 99% (inactive) | 89.5% (inactive) | 90.3% (inactive) | -13.3% (inactive) | 104 | 90.3 | -2.63% (inactive) | 1.31% (inactive)
CCCCCCn1c(SCCCC)nc2c1c(=O)[nH]c(=O)n2C | 93.5 | 99% (inactive) | 93.5% (inactive) | 72.7% (inactive) | 88.2% (inactive) | 0.76% (inactive) | 87.5 | 88.2 | -5.07% (inactive) | -5% (inactive)
COC(=O)c1c(N)nc(C)n1-c1ccc(OC)cc1 | 86.5 | 91% (inactive) | 86.5% (inactive) | 95.9% (inactive) | 96.1% (inactive) | 4.61% (inactive) | 91.5 | 96.1 | -3.33% (inactive) | -3.77% (inactive)
COc1ccc(N2CCN(CCCNC(=O)CC3Oc4ccc(C)cc4NC3=O)CC2)cc1 (stereo not given) | 87.5 | 99% (inactive) | 87.5% (inactive) | 88.9% (inactive) | 89.6% (inactive) | 0.915% (inactive) | 88.7 | 89.6 | -2.27% (inactive) | -2.62% (inactive)
CC(=O)C1=C(O)C(=O)N(Cc2ccco2)C1c1ccc(F)cc1 (stereo not given) | 102 | 110% (inactive) | 102% (inactive) | 123% (inactive) | 109% (inactive) | 8.52% (inactive) | 100 | 109 | 1.07% (inactive) | -5% (inactive)
O=c1[nH]c2cccnc2n1Cc1ccco1 | 90 | 88% (inactive) | 90% (inactive) | 107% (inactive) | 97.5% (inactive) | 13.8% (inactive) | 83.8 | 97.5 | -4.32% (inactive) | 0.83% (inactive)
O=C(OCC(=O)c1cccs1)C1=COCCO1 | 89 | 102% (inactive) | 89% (inactive) | 91.6% (inactive) | 89.1% (inactive) | 1.52% (inactive) | 87.6 | 89.1 | -0.38% (inactive) | -1% (inactive)
CCOC(=O)C1CCN(c2c(N3CCCC(C(=O)OCC)C3)c(=O)c2=O)CC1 (stereo not given) | 103 | 119% (inactive) | 103% (inactive) | 97.1% (inactive) | 96.9% (inactive) | -3.29% (inactive) | 100 | 96.9 | 2.31% (inactive) | -2% (inactive)

SMILES | viability [1] [%] | Her2 level [2] | viability [3] | viability [4] | viability [5] | differential viability (reversal) ([6]; H69AR cells + 2 uM doxorubicin) | viability [6, 9] [%] | viability [6, 10] [%] | inhibition [7] | inhibition [8]
Clc1ccc(OCc2nc(-c3ccccn3)no2)c(Br)c1 | 82.5 | 92.5% (inactive) | 82.5% (inactive) | 55.6% (inactive) | 102% (inactive) | 3.96% (inactive) | 98.4 | 102 | -0.26% (inactive) | -8.67% (inactive)
c1c2c(cc3sc(N4CCCCC4)nc13)OCCO2 | 98 | 91.5% (inactive) | 98% (inactive) | 87% (inactive) | 75.4% (inactive) | 2.07% (inactive) | 73.3 | 75.4 | -4.93% (inactive) | 7.26% (inactive)
COc1ccc(OC)c(S(=O)(=O)N2CCC(C(=O)NCC3CCCO3)CC2)c1 (stereo not given) | 101 | 84.5% (inactive) | 101% (inactive) | 106% (inactive) | 98.9% (inactive) | 8.66% (inactive) | 90.2 | 98.9 | -6.27% (inactive) | -3.49% (inactive)
Cc1cnn(Cc2ccccc2)c1N | 115 | 73.5% (inactive) | 115% (inactive) | 84.3% (inactive) | 88.7% (inactive) | 11.2% (inactive) | 77.6 | 88.7 | -6.08% (inactive) | 4.76% (inactive)
Cn1c(=O)[nH]c(=O)c2[nH]c(CN3CCN(C(=O)c4ccco4)CC3)nc21 | 98.5 | 80% (inactive) | 98.5% (inactive) | 90.3% (inactive) | 107% (inactive) | 13.8% (inactive) | 92.9 | 107 | -1.58% (inactive) | 0.73% (inactive)
O=C(c1ccccc1)c1coc2ccc(O)c(CN3CCOCC3)c12 | 78.5 | 75.5% (inactive) | 78.5% (inactive) | 115% (inactive) | 88.5% (inactive) | -9.25% (inactive) | 97.8 | 88.5 | -3.42% (inactive) | 5.9% (inactive)
NC(=O)c1c(NC(=O)CSc2nnc(-c3ccco3)n2-c2ccccc2)sc2c1CCC2 | 76 | 68% (inactive) | 76% (inactive) | 56.5% (inactive) | 28.9% (active) | -37.9% (inactive) | 66.8 | 28.9 | -4% (inactive) | 35.7% (active)
O=c1c2ccccc2sn1-c1ccc(S(=O)(=O)N2CCCCC2)cc1 | 91.5 | 81.5% (inactive) | 91.5% (inactive) | 83.9% (inactive) | 78.1% (inactive) | 5.85% (inactive) | 72.3 | 78.1 | -5.54% (inactive) | 9.17% (inactive)
CCCCc1nccn1CCn1ccnc1CCCC | 87 | 85.5% (inactive) | 87% (inactive) | 97% (inactive) | 85.8% (inactive) | -0.88% (inactive) | 86.7 | 85.8 | -3.47% (inactive) | 1.61% (inactive)
CCCCOc1cccc(NC(=O)CSc2nccn2C)c1 | 107 | 81.5% (inactive) | 107% (inactive) | 99.9% (inactive) | 85.3% (inactive) | -1.98% (inactive) | 87.3 | 85.3 | -7.03% (inactive) | 0.5% (inactive)
CCN(CCCNC(=O)CC1Oc2ccc(C)cc2NC1=O)Cc1ccccc1 (stereo not given) | 116 | 94.5% (inactive) | 116% (inactive) | 97.8% (inactive) | 85% (inactive) | 4.2% (inactive) | 80.8 | 85 | -2.27% (inactive) | -2.13% (inactive)
Nc1c(Sc2ccccc2)c(=O)[nH]c(=O)n1Cc1ccccc1 | 90.5 | 104% (inactive) | 90.5% (inactive) | 109% (inactive) | 102% (inactive) | 8.38% (inactive) | 93.2 | 102 | -5.14% (inactive) | -6% (inactive)
C=CCSc1nc(N)c(C(=O)Nc2ccccc2C)cc1C(N)=O | 93 | 121% (inactive) | 93% (inactive) | 99.9% (inactive) | 87.4% (inactive) | -2.21% (inactive) | 89.6 | 87.4 | 4.42% (inactive) | 4.67% (inactive)
CCOc1cccc(OCCOCCN2CCCC2)c1 | 107 | 89% (inactive) | 107% (inactive) | 91.3% (inactive) | 89.4% (inactive) | -1.11% (inactive) | 90.5 | 89.4 | -6.22% (inactive) | -3.17% (inactive)
CCN1CCN(c2nc3c(C)cccn3c(=O)c2/C=C(\C#N)S(=O)(=O)c2ccccc2)CC1 | 93 | 76.5% (inactive) | 93% (inactive) | 89.6% (inactive) | 75.1% (inactive) | -7.74% (inactive) | 82.8 | 75.1 | -2.76% (inactive) | -0.18% (inactive)
C=CCn1c(Cc2cccs2)nnc1SCC(=O)Nc1ccc(OC)c(OC)c1 | 108 | 109% (inactive) | 108% (inactive) | 89.6% (inactive) | 85.3% (inactive) | -5.02% (inactive) | 90.3 | 85.3 | -5.06% (inactive) | 0% (inactive)
